Assay results from ChEMBL document CHEMBL1137845, “Discovery of N-propylurea 3-benzylpiperidines as selective CC chemokine receptor-3 (CCR3) antagonists” (Bioorg Med Chem Lett, 2004).
One block for each compound: values may come before it.

Legend:
[1] = target: T1, C-C chemokine receptor type 3 (Homo sapiens, UniProt P51677); assay: Inhibitory concentration against C-C chemokine receptor type 3 using human [125I]eotaxin.
T1 sequence (P51677 whole entry): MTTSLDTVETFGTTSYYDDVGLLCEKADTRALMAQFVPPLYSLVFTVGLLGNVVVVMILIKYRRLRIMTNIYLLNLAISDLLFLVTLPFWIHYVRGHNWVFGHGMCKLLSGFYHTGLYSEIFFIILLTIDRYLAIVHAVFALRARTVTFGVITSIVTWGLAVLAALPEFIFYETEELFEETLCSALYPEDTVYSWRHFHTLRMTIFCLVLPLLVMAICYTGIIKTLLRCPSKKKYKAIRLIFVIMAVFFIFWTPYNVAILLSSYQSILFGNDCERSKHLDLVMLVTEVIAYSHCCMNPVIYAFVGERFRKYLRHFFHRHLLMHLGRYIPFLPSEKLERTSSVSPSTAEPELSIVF
Summary of the method: (§1)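 Displacement of 150 pM 125I-labeled human eotaxin from CHO cells (5×10^5 per well), compound 0.0001–1 μM, in RPMI 1640 with 0.5% BSA, 10 mM HEPES, 5 mM MgCl2; filter plates pretreated with 5 μg/mL protamine in PBS pH 7.2. 30 min at room temperature, vacuum filtration, three washes with binding buffer plus 0.5 M NaCl, bound label by liquid scintillation counting.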

[2] = target: 5-hydroxytryptamine receptor 2A (Homo sapiens, UniProt P28223); assay: Inhibition of binding to serotonin 5-hydroxytryptamine 2A receptor
Sequence of 5-hydroxytryptamine receptor 2A (P28223 whole entry): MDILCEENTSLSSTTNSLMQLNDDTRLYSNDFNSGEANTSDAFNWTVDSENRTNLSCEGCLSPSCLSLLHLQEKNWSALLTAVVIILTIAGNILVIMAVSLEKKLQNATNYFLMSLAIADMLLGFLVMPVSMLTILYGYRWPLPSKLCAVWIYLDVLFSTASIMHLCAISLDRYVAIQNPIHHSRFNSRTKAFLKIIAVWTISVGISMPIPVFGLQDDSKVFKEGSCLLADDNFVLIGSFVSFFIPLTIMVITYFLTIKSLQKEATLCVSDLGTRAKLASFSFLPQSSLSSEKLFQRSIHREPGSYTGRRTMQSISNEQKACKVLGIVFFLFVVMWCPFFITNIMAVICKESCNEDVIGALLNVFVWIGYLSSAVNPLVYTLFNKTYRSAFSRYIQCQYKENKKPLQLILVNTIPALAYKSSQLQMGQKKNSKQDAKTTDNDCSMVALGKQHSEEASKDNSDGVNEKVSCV

[3] = target: T2, C-C chemokine receptor type 3 (Homo sapiens) (UniProt P51677); assay: Inhibitory concentration of compound against C-C chemokine receptor type 3 was determined using human [125I]eotaxin; settings: concentration not given here; summary of the method: as §1
T2 sequence (whole entry): T1 sequence (P51677 whole entry)

[4] = Effect on chemotaxis of eosinophils was determined; assay type: functional
[5] = Effective concentration determined in calcium mobilization assay; assay type: functional
Summary of the method: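 Calcium flux in 2×10^5 eosinophils preloaded with Fluo-3AM, stimulated with 10 nM eotaxin, compound 0.0001–1 μM, in RPMI 1640 with 0.1% BSA, 20 mM HEPES and 2.5 mM probenecid; fluorescence read on a fluorescent imaging plate reader.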

[6] = target: CC chemokine receptor 3 (Homo sapiens); assay: Binding affinity against CC chemokine receptor 3 was determined using human [125I]-eotaxin

IC50 [1]: 3.1 nM
Structure (SMILES): CC(C)n1nnnc1-c1cccc(NC(=O)NCCCN2CCC[C@@H](Cc3ccc(F)cc3)C2)c1

Ki [2]: 193 nM
Structure (SMILES): CC(=O)c1cccc(NC(=O)NCCCN2CCC(Cc3ccc(F)cc3)CC2)c1

inhibition [3]: 0%
Structure (SMILES): CC(=O)c1cccc(NC(=O)NCCCN2CCN(C(C)=O)C(Cc3ccc(F)cc3)C2)c1 (stereo unspecified)

IC50 [1]: 56 nM
Structure (SMILES): CC(=O)c1cccc(NC(=O)NCCCN2C[C@H]3Cc4ccc(F)cc4C[C@H]3C2)c1

EC50 [4]: 0.4 nM
IC50 [1]: 0.7 nM
EC50 [5]: 0.76 nM
Structure (SMILES): Cn1nnnc1-c1cc(NC(=O)NCCCN2CCC[C@@H](Cc3ccc(F)cc3)C2)cc(-c2nnnn2C)c1

EC50 [4]: < 1 nM
IC50 [1]: 0.7 nM
EC50 [5]: 0.6 nM
Structure (SMILES): CNC(=O)c1cc(NC(=O)NCCCN2CCC[C@@H](Cc3ccc(F)cc3)C2)cc(-c2nnnn2C)c1

IC50 [1]: 0.9 nM
Structure (SMILES): Cn1nnnc1-c1cc(CO)cc(NC(=O)NCCCN2CCC[C@@H](Cc3ccc(F)cc3)C2)c1

inhibition [3]: 66%
Structure (SMILES): N#Cc1cccc(NC(=O)NCCCN2CCCC(CCc3ccccc3)C2)c1 (stereo unspecified)

IC50 [1]: 7.9 nM
Structure (SMILES): O=C(NCCCN1CCC[C@@H](Cc2ccc(F)cc2)C1)Nc1cccc(-c2cnco2)c1

IC50 [1]: 49 nM
Structure (SMILES): CC(=O)c1cccc(NC(=O)NCCCN2C[C@@H]3Cc4ccc(F)cc4C[C@H]3C2)c1

EC50 [4]: < 1 nM
IC50 [1]: 3.1 nM
EC50 [5]: 3.4 nM
Structure (SMILES): Cn1nnnc1-c1cc(Br)cc(NC(=O)NCCCN2CCC[C@@H](Cc3ccc(F)cc3)C2)c1

IC50 [1]: 31 nM
Ki [2]: 178 nM
Structure (SMILES): N#Cc1cccc(NC(=O)NCCCN2CCC(Cc3ccc(F)cc3)C2)c1 (stereo unspecified)

IC50 [1]: 39 nM
Structure (SMILES): CC(=O)c1cccc(NC(=O)NCCCN2CCC[C@H](Cc3ccc(F)cc3)C2)c1

Ki [2]: 167 nM
Structure (SMILES): N#Cc1cccc(NC(=O)NCCCN2CCC(Cc3ccc(F)cc3)CC2)c1

inhibition [3]: 31%
Structure (SMILES): COc1cccc(CC2CCCN(CCCNC(=O)Nc3cccc(C#N)c3)C2)c1 (stereo unspecified)

IC50 [1]: 55 nM
Ki [2]: 913 nM
Structure (SMILES): COc1cccc(NC(=O)NCCCN2CCCC(Cc3ccccc3)C2)c1 (stereo unspecified)

IC50 [1]: 2.6 nM
Structure (SMILES): CC(=O)c1cc(NC(=O)NCCCN2CCC[C@@H](Cc3ccc(F)cc3)C2)cc(-c2nnnn2C)c1

inhibition [3]: 14%
Structure (SMILES): COc1cccc(NC(=O)NCCCN2CCOC(Cc3ccccc3)C2)c1 (stereo unspecified)

Ki [2]: 224 nM
Structure (SMILES): COc1cccc(NC(=O)NCCCN2CCC(Cc3ccc(F)cc3)CC2)c1

IC50 [1]: 802 nM
Structure (SMILES): CC(=O)c1cccc(NC(=O)NCCCN2CC3CCC2[C@H](Cc2ccc(F)cc2)C3)c1 (stereo partly specified)

Ki [2]: 770 nM
Structure (SMILES): N#Cc1cccc(NC(=O)NCCCN2CCC(Cc3ccccc3)CC2)c1

IC50 [1]: 41 nM
Ki [2]: 2940 nM
Structure (SMILES): N#Cc1cccc(NC(=O)NCCCN2CCCC(Cc3ccccc3)C2)c1 (stereo unspecified)

IC50 [1]: 3.6 nM
EC50 [5]: 45 nM
Structure (SMILES): O=C(NCCCN1CCC[C@@H](Cc2ccc(F)cc2)C1)Nc1cccc(-c2nnco2)c1

IC50 [1]: 38 nM
Ki [2]: 2240 nM
Structure (SMILES): N#Cc1cccc(NC(=O)NCCCN2CCCC(Cc3ccccc3F)C2)c1 (stereo unspecified)

IC50 [1]: 7.4 nM
Structure (SMILES): CC(=O)c1cccc(NC(=O)NCCCN2[C@@H]3CC[C@H]2C[C@@H](Cc2ccc(F)cc2)C3)c1 (stereo in doubt; 21)

IC50 [1]: 1.2 nM
Structure (SMILES): Cn1nnnc1-c1cc(NC(=O)NCCCN2CCC[C@@H](Cc3ccc(F)cc3)C2)cc(C(F)(F)F)c1

IC50 [1]: 19 nM
Ki [2]: 2350 nM
Structure (SMILES): N#Cc1cccc(NC(=O)NCCCN2CCCC(Cc3ccc(F)cc3F)C2)c1 (stereo unspecified)

IC50 [1]: 1.2 nM
Structure (SMILES): CCn1nnnc1-c1cccc(NC(=O)NCCCN2CCC[C@@H](Cc3ccc(F)cc3)C2)c1

IC50 [1]: 169 nM
Structure (SMILES): CC(=O)c1cccc(NC(=O)NCCCN2CC3CCC2[C@@H](Cc2ccc(F)cc2)C3)c1 (stereo partly specified)

EC50 [4]: 3 nM
IC50 [1]: 1.2 nM
Structure (SMILES): CC(=O)c1cc(NC(=O)NCCCN2CCC[C@@H](Cc3ccc(F)cc3)C2)cc(C(C)=O)c1

EC50 [4]: 25 nM
IC50 [1]: 2.5 nM
Ki [2]: 1350 nM
EC50 [5]: 2.4 nM
Structure (SMILES): CC(=O)c1cccc(NC(=O)NCCCN2CCC[C@@H](Cc3ccc(F)cc3)C2)c1

inhibition [3]: 68%
Structure (SMILES): CC(=O)c1cccc(NC(=O)NCCCN2C[C@@H]3C[C@@H](c4ccc(F)cc4)[C@@H]3C2)c1

IC50 [1]: 2.4 nM
Structure (SMILES): Cn1nnnc1-c1cc(NC(=O)NCCCN2CCC[C@@H](Cc3ccc(F)cc3)C2)cc(-c2ccccc2)c1

Ki [2]: 613 nM
Structure (SMILES): COc1cccc(NC(=O)NCCCN2CCC(Cc3ccccc3)CC2)c1

EC50 [4]: 3.2 nM
IC50 [1]: 0.6 nM
EC50 [5]: 1.3 nM
Structure (SMILES): Cn1nnnc1-c1cccc(NC(=O)NCCCN2CCC[C@@H](Cc3ccc(F)cc3)C2)c1

IC50 [1]: 47 nM
Structure (SMILES): CC(=O)c1cccc(NC(=O)NCCCN2[C@@H]3CC[C@H]2C[C@@H](Cc2ccc(F)cc2)C3)c1 (stereo in doubt; 22)

EC50 [4]: 1 nM
IC50 [1]: 1.5 nM
EC50 [5]: 0.9 nM
Structure (SMILES): Cc1cc(NC(=O)NCCCN2CCC[C@@H](Cc3ccc(F)cc3)C2)cc(-c2nnnn2C)c1

inhibition [3]: 11%
Structure (SMILES): N#Cc1cccc(NC(=O)NCCCN2CCCC(Cc3ccc(C(F)(F)F)cc3)C2)c1 (stereo unspecified)

IC50 [1]: 29 nM
Ki [2]: 2310 nM
Structure (SMILES): N#Cc1cccc(NC(=O)NCCCN2CCCC(Cc3ccc(F)cc3)C2)c1 (stereo unspecified)

IC50 [1]: 39 nM
Structure (SMILES): CC(=O)c1cccc(NC(=O)NCCCN2CC3(Cc4ccc(F)cc4)CCC2CC3)c1

inhibition [3]: 84%
IC50 [6]: 787 nM
Structure (SMILES): COc1cccc(NC(=O)NCCCN2CCCC(CCc3ccccc3)C2)c1 (stereo unspecified)

IC50 [1]: 7.1 nM
Structure (SMILES): O=C(NCCCN1CCC[C@@H](Cc2ccc(F)cc2)C1)Nc1cccc(-n2ccnc2)c1

inhibition [3]: 36%
Structure (SMILES): N#Cc1cccc(NC(=O)NCCCN2CCOC(Cc3ccccc3)C2)c1 (stereo unspecified)

IC50 [1]: 243 nM
Structure (SMILES): N#Cc1cccc(NC(=O)NCCCN2CCCC(Cc3cccc(F)c3)C2)c1 (stereo unspecified)
